Holding throughout (type): functional
Assay [1] concerns Nocardia brasiliensis. The assay is described as follows: Antimicrobial activity against Nocardis brasiliensis by broth microdilution method. A digest of the protocol: (§1)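 MIC by CLSI broth microdilution in Mueller-Hinton broth. Daptomycin testing used broth supplemented with calcium at physiological level (50 μg/ml). Vancomycin and linezolid were tested from standard powders. Control strains were S. aureus ATCC 29213 and Enterococcus faecalis 29212.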
For orientation: In broth dilution the organism is exposed to a series of concentrations in liquid medium.

Assay [2] relates to Listeria monocytogenes. The assay is described as follows: Antimicrobial activity against Listeria monocytogenes by broth microdilution method. The gist of the method:
as §1

Assay [3] concerns Nocardia sp. The assay is described as follows: Antimicrobial activity against Nocardia spp. by broth microdilution method. The gist of the method: as §1
The test system of assay [4] is Rhodococcus sp. The assay can be described thus: Antimicrobial activity against Rhodococcus spp. by broth microdilution method. The note with it: Rhodococcus sp. (in: high G+C Gram-positive bacteria). A digest of the protocol: as §1
Assay [5] relates to Nocardia asteroides. The assay can be described thus: Antimicrobial activity against Nocardia asteroides by broth microdilution method. The gist of the method:
as §1

Assay [6] relates to Nocardia asteroides. The assay is described as follows: Antimicrobial activity against Nocardia asteroids by Etest. A digest of the protocol:
(§2)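 Daptomycin MIC read from an Etest strip carrying a daptomycin-plus-calcium gradient, run per manufacturer's instructions. Each isolate was compared with its broth microdilution MIC (Mueller-Hinton broth, 50 μg/ml calcium). Agreement was defined as within 1 twofold dilution. Mean log2 difference was tested by one-sample t test.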

Assay [7] relates to Pediococcus. The assay is described as follows: Antimicrobial activity against Pediococcus spp. by broth microdilution method. The gist of the method: as §1
The test system of assay [8] is Listeria monocytogenes. The assay can be described thus: Antimicrobial activity against Listeria monocytogenes by Etest. The gist of the method: as §2
Assay [9] concerns Rhodococcus sp. The assay can be described thus: Antimicrobial activity against Rhodococcus spp. by Etest. The note with it: Rhodococcus sp. (in: high G+C Gram-positive bacteria). A digest of the protocol: as §2
Assay [10] concerns Leuconostoc. The assay can be described thus: Antimicrobial activity against Leuconostoc spp. by broth microdilution method. A digest of the protocol:
as §1

Assay [11] deals with Leuconostoc. The assay is described as follows: Antimicrobial activity against Leuconostac spp. by Etest. A digest of the protocol:
as §2

Assay [12] concerns Nocardia sp. The assay is described as follows: Antimicrobial activity against Nocardia spp. by Etest. The gist of the method:
as §2

The subject of assay [13] is Pediococcus. The assay is described as follows: Antimicrobial activity against Pediococcus spp. by Etest. The gist of the method: as §2
Assay [14] concerns Nocardia brasiliensis. The assay is described as follows: Antimicrobial activity against Nocardis brasiliensis by Etest. The gist of the method: as §2

Values after ≈ are worked out from the molar mass of the structure shown.

By MIC50 is commonly meant an inhibitory concentration at the 50% level, which refers to growth in some studies and to a panel of isolates in others. A high value points to lower susceptibility. In general, MIC90 refers to the lowest concentration that inhibits either 90% of growth or 90% of the strains tested, depending on the study. Consider `CCCCCCCCCC(=O)N[C@@H](Cc1c[nH]c2ccccc12)C(=O)N[C@H](CC(N)=O)C(=O)N[C@@H](CC(=O)O)C(=O)N[C@@H]1C(=O)NCC(=O)N[C@@H](CCCN)C(=O)N[C@@H](CC(=O)O)C(=O)N[C@H](C)C(=O)N[C@@H](CC(=O)O)C(=O)NCC(=O)N[C@H](CO)C(=O)N[C@@H]([C@H](C)CC(=O)O)C(=O)N[C@@H](CC(=O)c2ccccc2N)C(=O)O[C@@H]1C`, for which the MIC50 in the assay on Nocardia brasiliensis [1] is more than 64 µg/mL; with Listeria monocytogenes [2] it was 4 µg/mL (≈ 2.47 µM); against Nocardia sp. [3] it was more than 64 µg/mL; in the assay with Rhodococcus sp. [4] it was more than 64 µg/mL; in the assay with Nocardia asteroides [5] it was more than 64 µg/mL; against Nocardia asteroides [6], more than 256 µg/mL. Besides, the MIC50 in the assay with Pediococcus [7] was 0.25 µg/mL (≈ 0.154 µM); in the assay with Listeria monocytogenes [8], 3 µg/mL (≈ 1.85 µM); in the assay with Rhodococcus sp. [9], 96 µg/mL (≈ 59.2 µM); against Leuconostoc [10], 0.12 µg/mL (≈ 0.074 µM); against Leuconostoc [11] it was 0.25 µg/mL (≈ 0.154 µM); in the assay on Nocardia sp. [12] it was more than 256 µg/mL. Also, the MIC50 with Pediococcus [13] is 0.25 µg/mL (≈ 0.154 µM); with Nocardia brasiliensis [14], more than 256 µg/mL. Besides, the MIC90 against Nocardia brasiliensis [1] is more than 64 µg/mL; in the assay on Listeria monocytogenes [2], 4 µg/mL (≈ 2.47 µM); in the assay with Nocardia sp. [3], more than 64 µg/mL; in the assay on Rhodococcus sp. [4] it was more than 64 µg/mL; with Nocardia asteroides [5] it was more than 64 µg/mL; in the assay on Nocardia asteroides [6], more than 256 µg/mL. Besides, the MIC90 in the assay with Pediococcus [7] is 0.5 µg/mL (≈ 0.309 µM); in the assay with Listeria monocytogenes [8], 4 µg/mL (≈ 2.47 µM); against Rhodococcus sp. [9] it was more than 256 µg/mL; against Leuconostoc [10], 0.25 µg/mL (≈ 0.154 µM); against Leuconostoc [11], 0.5 µg/mL (≈ 0.309 µM); against Nocardia sp. [12], more than 256 µg/mL. The MIC90 is 0.5 µg/mL (≈ 0.309 µM) in the assay with Pediococcus [13] and more than 256 µg/mL against Nocardia brasiliensis [14].
Take `CC(=O)NC[C@H]1CN(c2ccc(N3CCOCC3)c(F)c2)C(=O)O1` [LINEZOLID]: the MIC50 with Nocardia brasiliensis [1] came out at 8 µg/mL (≈ 23.7 µM); in the assay with Listeria monocytogenes [2] it was 2 µg/mL (≈ 5.93 µM); in the assay on Nocardia sp. [3], 4 µg/mL (≈ 11.9 µM); against Rhodococcus sp. [4], 1 µg/mL (≈ 2.96 µM); in the assay with Nocardia asteroides [5], 4 µg/mL (≈ 11.9 µM); against Pediococcus [7], 2 µg/mL (≈ 5.93 µM). This compound registered an MIC50 with Leuconostoc [10] of 4 µg/mL (≈ 11.9 µM). The MIC90 came out at 8 µg/mL (≈ 23.7 µM) in the assay on Nocardia brasiliensis [1]; 2 µg/mL (≈ 5.93 µM) in the assay with Listeria monocytogenes [2]; 4 µg/mL (≈ 11.9 µM) against Nocardia sp. [3]; 2 µg/mL (≈ 5.93 µM) against Rhodococcus sp. [4]; 4 µg/mL (≈ 11.9 µM) with Nocardia asteroides [5]; 4 µg/mL (≈ 11.9 µM) against Pediococcus [7]. Besides, the MIC90 against Leuconostoc [10] was 4 µg/mL (≈ 11.9 µM).
As for `CN[C@H](CC(C)C)C(=O)N[C@H]1C(=O)N[C@@H](CC(N)=O)C(=O)N[C@H]2C(=O)N[C@H]3C(=O)N[C@H](C(=O)N[C@H](C(=O)O)c4cc(O)cc(O)c4-c4cc3ccc4O)[C@H](O)c3ccc(c(Cl)c3)Oc3cc2cc(c3O[C@@H]2O[C@H](CO)[C@@H](O)[C@H](O)[C@H]2O[C@H]2C[C@](C)(N)[C@H](O)[C@H](C)O2)Oc2ccc(cc2Cl)[C@H]1O` [VANCOMYCIN], the MIC50 against Nocardia brasiliensis [1] is more than 64 µg/mL; with Listeria monocytogenes [2], 1 µg/mL (≈ 0.69 µM); in the assay on Nocardia sp. [3], more than 64 µg/mL; against Rhodococcus sp. [4] it was 1 µg/mL (≈ 0.69 µM); against Nocardia asteroides [5] it was more than 64 µg/mL; against Pediococcus [7] it was more than 64 µg/mL. Further, the MIC50 against Leuconostoc [10] was more than 64 µg/mL. Moreover, the MIC90 was more than 64 µg/mL in the assay with Nocardia brasiliensis [1]; 1 µg/mL (≈ 0.69 µM) with Listeria monocytogenes [2]; more than 64 µg/mL against Nocardia sp. [3]; more than 64 µg/mL with Rhodococcus sp. [4]; more than 64 µg/mL in the assay on Nocardia asteroides [5]; more than 64 µg/mL against Pediococcus [7]. The MIC90 against Leuconostoc [10] was more than 64 µg/mL.

For the origin of these results see ChEMBL document CHEMBL1146199, “Daptomycin susceptibility of unusual gram-positive bacteria: comparison of results obtained by the Etest and the broth microdilution method” (2007).
